Test results taken from paper PMC7781011 (Journal of Inflammation Research, 2020).
Positions count from the first letter of the chain named. “Also recorded” adds a separate entry of the source. Read-outs that look alike come from different tables or passages of the source.

How the values were obtained:
[1] = tested on: PGI2 production in LPS-stimulated macrophages of humans, mice, and rats; experiment: PGI2 production in LPS-stimulated macrophages, range over species; format: cell-based; details: Macrophage
Summary of the method: (§1)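 Human macrophages derived from THP-1 monocytes with PMA. Rat/mouse peritoneal macrophages collected by lavage with ice-cold DMEM, selected by glass adherence (1 h, 37°C), Trypan-blue checked. Cells in DMEM+10% FBS at 10,000 (96-well) or 40,000 (24-well) per well, given non-toxic compound doses, then LPS 10 µg/mL for 24 h. PGE2, PGI2 and LTB4 measured in supernatant. IC50 by four-parameter nonlinear regression.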

mouse 5-LOX = target: T1, mouse 5-LOX (Mus musculus, UniProt P48999); experiment: Cell-free fluorometric 5-LOX assay; format: biochemical
T1 sequence (P48999 1-674): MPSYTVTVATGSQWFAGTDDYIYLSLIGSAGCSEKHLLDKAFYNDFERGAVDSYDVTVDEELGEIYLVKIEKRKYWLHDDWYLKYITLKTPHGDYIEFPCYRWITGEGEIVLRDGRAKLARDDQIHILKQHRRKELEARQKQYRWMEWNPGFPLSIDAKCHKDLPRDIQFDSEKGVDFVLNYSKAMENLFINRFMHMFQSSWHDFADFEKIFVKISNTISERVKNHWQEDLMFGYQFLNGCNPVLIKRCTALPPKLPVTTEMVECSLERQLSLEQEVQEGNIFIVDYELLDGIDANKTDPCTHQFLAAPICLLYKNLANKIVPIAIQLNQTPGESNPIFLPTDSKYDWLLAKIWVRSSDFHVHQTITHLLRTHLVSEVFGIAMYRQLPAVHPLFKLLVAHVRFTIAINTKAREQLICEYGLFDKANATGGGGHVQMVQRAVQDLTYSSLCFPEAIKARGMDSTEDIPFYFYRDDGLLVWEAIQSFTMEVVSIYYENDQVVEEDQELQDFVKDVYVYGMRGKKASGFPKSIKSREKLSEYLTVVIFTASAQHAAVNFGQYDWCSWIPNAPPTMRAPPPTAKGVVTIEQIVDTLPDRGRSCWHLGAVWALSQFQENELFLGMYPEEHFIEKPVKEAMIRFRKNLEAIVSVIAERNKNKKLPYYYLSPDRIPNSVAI

rat COX-2 = target: T2, rat COX-2 (Rattus norvegicus, UniProt P35355); experiment: Cell-free fluorometric COX-2 assay; format: biochemical
T2 sequence (P35355 18-604): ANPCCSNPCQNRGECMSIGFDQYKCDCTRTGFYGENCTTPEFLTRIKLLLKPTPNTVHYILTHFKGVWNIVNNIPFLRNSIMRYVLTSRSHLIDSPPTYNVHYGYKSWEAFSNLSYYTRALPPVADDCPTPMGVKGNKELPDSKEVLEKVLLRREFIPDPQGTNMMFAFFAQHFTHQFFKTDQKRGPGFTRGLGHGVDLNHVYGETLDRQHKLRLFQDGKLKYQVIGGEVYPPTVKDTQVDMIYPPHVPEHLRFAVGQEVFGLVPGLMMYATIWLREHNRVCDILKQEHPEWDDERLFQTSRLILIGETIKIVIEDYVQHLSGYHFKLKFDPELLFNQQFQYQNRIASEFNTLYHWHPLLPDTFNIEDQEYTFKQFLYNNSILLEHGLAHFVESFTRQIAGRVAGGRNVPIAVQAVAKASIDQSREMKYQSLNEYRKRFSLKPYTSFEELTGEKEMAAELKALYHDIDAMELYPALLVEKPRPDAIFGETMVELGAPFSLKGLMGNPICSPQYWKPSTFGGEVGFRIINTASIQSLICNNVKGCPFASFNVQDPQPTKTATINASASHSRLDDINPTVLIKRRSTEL

[2] = tested on: PGE2 production in LPS-stimulated macrophages of humans, mice, and rats; experiment: PGE2 production in LPS-stimulated macrophages, range over species; format: cell-based; details: Macrophage, read-out: IC50 range PGE2 production
Summary of the method: as §1

rat mPGES-1 = target: T3, rat mPGES-1 (Rattus norvegicus, UniProt Q9JHF3); experiment: Cell-free mPGES-1 assay; format: biochemical; details: IC50 mPGES-1, cell-free
T3 sequence (Q9JHF3 1-153): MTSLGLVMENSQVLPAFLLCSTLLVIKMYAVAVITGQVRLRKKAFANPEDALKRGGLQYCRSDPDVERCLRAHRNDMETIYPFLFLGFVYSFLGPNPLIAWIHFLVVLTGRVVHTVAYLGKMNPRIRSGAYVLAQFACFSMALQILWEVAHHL

human COX-1 = human COX-1 (Homo sapiens, UniProt P23219); experiment: Cell-free fluorometric COX-1 assay; format: biochemical
Chain of human COX-1 (P23219 24-599): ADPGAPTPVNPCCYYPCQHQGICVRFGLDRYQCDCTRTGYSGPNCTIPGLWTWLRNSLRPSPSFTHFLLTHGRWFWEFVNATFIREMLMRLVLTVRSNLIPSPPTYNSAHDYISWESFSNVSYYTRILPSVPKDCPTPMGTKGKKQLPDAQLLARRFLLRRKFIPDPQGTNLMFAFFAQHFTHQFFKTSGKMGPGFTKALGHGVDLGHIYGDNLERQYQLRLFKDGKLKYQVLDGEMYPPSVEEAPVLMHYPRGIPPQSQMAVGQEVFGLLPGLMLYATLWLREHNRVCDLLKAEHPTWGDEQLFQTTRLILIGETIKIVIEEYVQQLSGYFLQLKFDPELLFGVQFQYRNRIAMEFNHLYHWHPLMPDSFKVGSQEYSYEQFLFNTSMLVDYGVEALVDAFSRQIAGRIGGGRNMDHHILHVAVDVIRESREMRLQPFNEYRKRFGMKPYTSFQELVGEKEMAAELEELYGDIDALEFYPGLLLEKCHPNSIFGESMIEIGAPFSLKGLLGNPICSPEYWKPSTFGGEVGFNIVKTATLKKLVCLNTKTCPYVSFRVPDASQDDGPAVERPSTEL

[3] = tested on: LTB4 production in LPS-stimulated macrophages of humans, mice, and rats; experiment: LTB4 production in LPS-stimulated macrophages, range over species; format: cell-based; details: Macrophage, read-out: IC50 range LTB4 production
Summary of the method: as §1

mouse mPGES-1 = target: T4, mouse mPGES-1 (Mus musculus, UniProt Q9JM51); experiment: Cell-free mPGES-1 assay; format: biochemical
T4 sequence (Q9JM51 1-153): T3 sequence (Q9JHF3 1-153) with T2P, L4P, N10S, S11G, V38M, C60Y, M122L, I126L, A137S
Summary of the method: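 Enzyme in 15 mM Tris-HCl pH 7.4 with 1 mM GSH, preincubated 20 min with compound (0.1–100 µM); plate held 15 min at 20°C. PGH2 (final 2.8 µM) added, 45 s at room temperature, then stopped with SnCl2 in 1N HCl. PGE2 by ELISA, in triplicate, % inhibition versus untreated. Human enzyme from E. coli or commercial; mouse enzyme from vas deferens/seminal vesicles. IC50 by four-parameter nonlinear regression.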

[4] = tested on: PGE2 production, colon tumor spheroids of Apc^Pirc/+ rats; experiment: PGE2 in colon spheroid culture supernatant; format: cell-based, rat; details: compared with the untreated control
Summary of the method: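 Pirc rat colorectal crypt/single-cell spheroids grown in ultra-low-attachment wells in B27/N2, FBS, EGF, Noggin, R-spondin 1 and Y-27632 medium, changed every other day. PGE2 in supernatants of treated and untreated wells measured by ELISA, in pg/mL.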

[5] = tested on: carrageenan-induced hind paw edema of rats; experiment: Carrageenan-induced rat paw edema model; format: in vivo, rat (male Fischer F344); details: for TXB2 levels in paw exudates / LTB4 levels in paw exudates / PGE2 levels in paw exudates / PGI2 levels in paw exudates: 400 ppm; for edema inhibition (maximum): 400 ppm in diet (oral), 3 hours after carrageenan injection; for LTB4 levels in paw exudates / PGE2 levels in paw exudates / PGI2 levels in paw exudates: compared to control (vehicle)
Summary of the method: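 Male F344 rats (350–400 g) fed AIN-76A diet, either control or with compound or reference inhibitor at 400 ppm; separate saline group. 0.1 mL 1% λ-carrageenan in saline injected subplantar into left hind paw, saline into right. Dorsiventral paw thickness by digital caliper before and 1–6 h after injection; % edema inhibition. Paw exudate PGE2, LTB4, TXB2 and PGI2 measured by ELISA. Stomach and organs examined for ulcers.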

| IC50 ([1]; read-out: IC50 range PGI2 production) | IC50 (rat COX-2) | IC50 (human COX-1) | SMILES | IC50 ([1]; read-out: IC50 PGI2 production) | IC50 (mouse 5-LOX) | inhibition of COX-2 activity (rat COX-2; cell-free, rat, up to the tested range of 1 mM) | IC50 [2] | IC50 (rat mPGES-1) | inhibition of COX-1 activity (human COX-1; cell-free, human, up to the tested range of 1 mM) | IC50 [3] | IC50 (mouse mPGES-1) | inhibition of PGE2 production [4] | TXB2 levels in paw exudates [5] | gastrointestinal (and other) toxicity ([5]; 400 ppm in diet) | edema inhibition (maximum) [5] | LTB4 levels in paw exudates [5] | PGE2 levels in paw exudates [5] | PGI2 levels in paw exudates [5] |
| --- | --- | --- | --- | --- | --- | --- | --- | --- | --- | --- | --- | --- | --- | --- | --- | --- | --- | --- |
| – | – | – | CC1(C)Cc2c(-c3ccccc3)c(-c3ccc(Cl)cc3)c(CC(=O)NCC(=O)O)n2C1 [LFA-9, 2-[[2-[2-(4-chlorophenyl)-6,6-dimethyl-1-phenyl-5,7-dihydropyrrolizin-3-yl]acetyl]amino]acetic acid] | > 100 µM | 2.64 µM | did not show inhibition | 0.47 to 0.78 µM | 1.4 µM | did not show inhibition | 0.63 to 1.24 µM | 0.52 µM | 82% | maintained homeostasis | did not show any gastrointestinal toxicity; also recorded: did not show any gastrointestinal and any other toxicities | 70.4% | reduced | reduced | spared |
| 0.85 to 0.91 µM | 3.26 µM | 1.65 µM | CC1(C)Cc2c(-c3ccccc3)c(-c3ccc(Cl)cc3)c(CC(=O)O)n2C1 [Licofelone, reference compound] | – | 2.34 µM | – | 0.56 to 1.31 µM | 12.3 µM | – | 0.53 to 1.6 µM | > 15 µM | 63% | reduced | – | 61.7% | reduced | reduced | reduced |
